Assay [1] deals with NCI-H460. The assay can be described thus: In vitro cytotoxic activity against nonsmall cell lung carcinoma (NCI-H460) cells assayed by inhibition of [3H]-labeled thymidine incorporation. Format: functional, cell-based. The note with it: Homo sapiens. A digest of the protocol: (§1)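 Human tumour lines in 10% FBS medium (HT-29 and MES-SA in McCoy's 5a; NCI-H460 in RPMI 1640; DU-145 in MEM/Earle's), 37 °C, 5% CO2. Trypsin/EDTA-harvested, plated at 1 × 10⁴ cells/well, attached ~4 h. Serial dilutions tested, 8 wells/concentration. [methyl-³H]thymidine, 0.25 μCi/well, added at 24 h, then 48 more h (72 h total). Cells Triton-lysed, filter-harvested, counted. IC50 is the average of 3–5 determinations.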
(Incorporation of labelled thymidine or its analogues reports DNA synthesis.)

For assay [2], the system named is HT-29. The assay can be described thus: In vitro cytotoxic activity against colon adenocarcinoma (HT-29) cells assayed by inhibition of [3H]-labeled thymidine incorporation. Format: functional, cell-based. The following applies: Homo sapiens. A digest of the protocol: as §1
Assay [3] concerns DU-145. The assay can be described thus: In vitro cytotoxic activity against prostate carcinoma (DU-145) cells assayed by inhibition of [3H]-labeled thymidine incorporation. Format: functional, cell-based. The following applies: Homo sapiens. The method, boiled down: as §1
Assay [4] relates to MES-SA (Homo sapiens). The assay can be described thus: In vitro cytotoxic activity against uterine sarcoma (MES-SA) cells assayed by inhibition of [3H]-labeled thymidine incorporation.
The test system of assay [5] is Lymphoma cell line. The assay can be described thus: Percent decrease of Lymphoma mass of animals treated with the compound. Also noted: scale not given: the % may be the effect or the level left. Format: functional. A digest of the protocol:
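Male SD rats, 2 months old, ~300 g, 4 per group. 10⁶ SD lymphoma cells given s.c. to the right flank. From day 10, drug in PBS pH 7.2 (3 mL, 1 mg/mL) was injected once daily next to the tumour for 10 days; controls got PBS only. Rats were killed 24 h later and lymphomas weighed. Result is mean mass decrease versus controls.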

The test system of assay [6] is HT-29. The assay can be described thus: In vitro cytotoxic activity against colon adenocarcinoma (HT-29) cells assayed by inhibition of [3H]-labeled thymidine incorporation; Not calculable. Format: functional, cell-based, Homo sapiens. A digest of the protocol: as §1
The subject of assay [7] is MES-SA (Homo sapiens). The assay can be described thus: In vitro cytotoxic activity against uterine sarcoma (MES-SA) cells assayed by inhibition of [3H]-labeled thymidine incorporation; Not calculable.
Assay [8] concerns DU-145. The assay can be described thus: In vitro cytotoxic activity against prostate carcinoma (DU-145) cells assayed by inhibition of [3H]-labeled thymidine incorporation; Not calculable. Format: functional, cell-based, Homo sapiens. The method, boiled down: as §1
Assay [9] deals with NCI-H460. The assay can be described thus: In vitro cytotoxic activity against nonsmall cell lung carcinoma (NCI-H460) cells assayed by inhibition of [3H]-labeled thymidine incorporation; Not calculable. Format: functional, cell-based, Homo sapiens. The method, boiled down:
as §1

pIC50: −log10 of the molar value.

As usually defined, the pIC50 is −log10 of the IC50, conventionally taken in molar units.

In the case of `CCCCCCCCCCCCCCCCOP(=O)([O-])COCC[N+](C)(C)C`, the pIC50 was 4.80 in [1], 5.32 in [2], 4.77 in assay [3] and 5.68 in [4]. The same compound gave an Activity in [5] of 41%.

Take `CCCCCCCCCCCCCCCOP(=O)([O-])COCC[N+](C)(C)C`: the pIC50 was 4.74 in assay [1], 4.70 in assay [3] and 5.02 in [4]. Besides, the IC50 result in [6] is listed as “Not calculable”.

For `CCCCCCCCCCCCOP(=O)([O-])COCC[N+](C)(C)C`, the pIC50 in assay [1] was 3.86; in assay [3], 3.88. The IC50 result in assay [7] and in [6] was “Not calculable” each time.

In the case of `CCCCCCCCCCCCCCOP(=O)([O-])COCC[N+](C)(C)C`, the pIC50 in assay [1] was 4.39; in assay [2], 4.91. Further, the IC50 entry in [7] and in assay [8] was “Not calculable” throughout. Moreover, the Activity in assay [5] is listed as 30%.

For the compound `CCCCCCCCCCOP(=O)([O-])COCC[N+](C)(C)C`, the IC50 result in [9], in assay [7], in assay [6] and in [8] was “Not calculable” in each case.

Consider `Nc1ccn([C@@H]2O[C@H](CO)[C@@H](O)C2(F)F)c(=O)n1` [GEMCITABINE], for which the pIC50 in [1] was 8.11; in assay [2], 8.52; in assay [3] it was 7.45; in [4], 8.04.

Regarding `CCCCCCCCCCCCCCCCOP(=O)([O-])OCC[N+](C)(C)C` [MILTEFOSINE], the pIC50 in assay [1] is 5.18; in [2], 5.21; in assay [3], 4.60; in assay [4] it was 5.27.

For the compound `CC(=O)O[C@H]1C(=O)[C@@]2(C)[C@H]([C@H](OC(=O)c3ccccc3)[C@]3(O)C[C@H](OC(=O)[C@H](O)[C@@H](NC(=O)c4ccccc4)c4ccccc4)C(C)=C1C3(C)C)[C@]1(OC(C)=O)CO[C@@H]1C[C@@H]2O` [PACLITAXEL], the pIC50 in assay [1] was 9.85; in assay [2], 9.80; in [4] it was 10.40.

`CC[C@]1(O)C[C@H]2CN(CCc3c([nH]c4ccccc34)[C@@](C(=O)OC)(c3cc4c(cc3OC)N(C=O)[C@H]3[C@@](O)(C(=O)OC)[C@H](OC(C)=O)[C@]5(CC)C=CCN6CC[C@]43[C@@H]65)C2)C1` [VINCRISTINE]: the pIC50 in assay [1] is 9.89; in [2] it was 11.00; in [3] it was 8.95; in assay [4] it was 10.70.

(Values after ChEMBL document CHEMBL1134309, “O-Phosphonatomethylcholine, its analogues, alkyl esters, and their biological activity” (J Med Chem, 2001).)
